Experimental data from ChEMBL document CHEMBL1821649, “Synthesis, characterization of some benzazoles bearing pyridine moiety: search for novel anticancer agents” (2011).

Experiments:
Assay type in all cases: functional
NCI-H322M = assay: Antitumor activity against human NCI-H322M cells after 48 hrs by SRB assay; conditions: for CC50: read-out: LC50 (the source's name)
In short: (§1)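 NCI-60 human tumour cell panel run under the National Cancer Institute Drug Evaluation Branch protocol. Compounds passing a single-dose prescreen were retested on all lines at five 10-fold dilutions. Growth was expressed as percent growth of treated cells. Response parameters were GI50 (molar concentration giving 50% growth inhibition), TGI (total growth inhibition) and LC50 (median lethal concentration).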

NCI-H23 = assay: Antitumor activity against human NCI-H23 cells after 48 hrs by SRB assay; conditions: NCI-H23, 48 h; in short: as §1
HOP-62 = assay: Antitumor activity against human HOP62 cells after 48 hrs by SRB assay; conditions: HOP-62, 48 h; for CC50: read-out: LC50 (the source's name); in short: as §1
HOP-92 = assay: Antitumor activity against human HOP92 cells after 48 hrs by SRB assay; conditions: HOP-92, 48 h; in short: as §1
A549 = assay: Antitumor activity against human A549 cells after 48 hrs by SRB assay; conditions: A549, 48 h; for CC50: read-out: LC50 (the source's name); in short: as §1
RPMI-8226 = assay: Antitumor activity against human RPMI8226 cells after 48 hrs by SRB assay; conditions: RPMI-8226, 48 h; for CC50: read-out: LC50 (the source's name); in short: as §1
K562 = assay: Antitumor activity against human K562 cells after 48 hrs by SRB assay; conditions: K562, 48 h; in short: as §1
SNB-19 = assay: Antitumor activity against human SNB19 cells after 48 hrs by SRB assay; conditions: SNB-19, 48 h; in short: as §1
U-251 = assay: Antitumor activity against human U251 cells after 48 hrs by SRB assay; conditions: U-251, 48 h; for CC50: read-out: LC50 (the source's name)
In short: (§2)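 NCI-60 human cancer cell line panel run under the NCI Drug Evaluation Branch protocol. Compounds were first screened at a single dose. Those meeting preset inhibition thresholds were retested at five 10-fold dilutions. Output was percent growth of treated cells, given as % growth inhibition. GI50, TGI and LC50 values were derived from the five-dose data.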

OVCAR-4 = assay: Antitumor activity against human OVCAR4 cells after 48 hrs by SRB assay; conditions: OVCAR-4, 48 h; for CC50: read-out: LC50 (the source's name); in short: as §1
IGROV-1 = assay: Antitumor activity against human IGROV1 cells after 48 hrs by SRB assay; conditions: IGROV-1, 48 h; in short: as §1
NCI/ADR-RES = assay: Antitumor activity against human NCI/ADR-RES cells after 48 hrs by SRB assay; conditions: for CC50: read-out: LC50 (the source's name); in short: as §1
LOX IMVI = assay: Antitumor activity against human LOXIMVI cells after 48 hrs by SRB assay; conditions: for CC50: read-out: LC50 (the source's name); in short: as §1
MDA-MB-435 = assay: Antitumor activity against human MDA-MB-435 cells after 48 hrs by SRB assay; conditions: MDA-MB-435, 48 h; in short: as §1
SK-MEL-5 = assay: Antitumor activity against human SK-MEL-5 cells after 48 hrs by SRB assay; conditions: SK-MEL-5, 48 h; in short: as §1
SK-MEL-28 = assay: Antitumor activity against human SK-MEL-28 cells after 48 hrs by SRB assay; conditions: SK-MEL-28, 48 h; in short: as §1
A498 = assay: Antitumor activity against human A498 cells after 48 hrs by SRB assay; conditions: A498, 48 h; for CC50: read-out: LC50 (the source's name); in short: as §1
ACHN = assay: Antitumor activity against human ACHN cells after 48 hrs by SRB assay; conditions: for CC50: read-out: LC50 (the source's name); in short: as §1
PC-3 = assay: Antitumor activity against human PC3 cells after 48 hrs by SRB assay; conditions: PC-3, 48 h; in short: as §1
MCF7 = assay: Antitumor activity against human MCF7 cells after 48 hrs by SRB assay; conditions: MCF7, 48 h; for CC50: read-out: LC50 (the source's name); in short: as §1
MDA-MB-231 = assay: Antitumor activity against human MDA-MB-231 cells after 48 hrs by SRB assay; conditions: MDA-MB-231, 48 h; for CC50: read-out: LC50 (the source's name); in short: as §1
BT-549 = assay: Antitumor activity against human BT549 cells after 48 hrs by SRB assay; conditions: BT-549, 48 h; for CC50: read-out: LC50 (the source's name); in short: as §1
T47D = assay: Antitumor activity against human T47D cells after 48 hrs by SRB assay; conditions: for CC50: read-out: LC50 (the source's name); in short: as §2
[1] = Antitumor activity against human […] cells after 48 hrs by SRB assay; conditions: for CC50: read-out: LC50 (the source's name); in short: as §1
HT-29 = assay: Antitumor activity against human HT-29 cells after 48 hrs by SRB assay; conditions: HT-29, 48 h; for CC50: read-out: LC50 (the source's name); in short: as §1

`COc1ccc(-c2c(C#N)cnc(N)c2-c2nc3cc(C)c(C)cc3[nH]2)cc1` gave a GI50 (NCI-H322M) of 15.5 µM, a TGI (NCI-H322M) of over 100 µM and a CC50 (NCI-H322M) of over 100 µM. It also gave a GI50 (NCI-H23) of 5.37 µM, an LC50 (NCI-H23) of over 100 µM and a TGI (NCI-H23) of 33.3 µM. It also gave a GI50 (HOP-62) of 3.65 µM, a TGI (HOP-62) of 14.4 µM and a CC50 (HOP-62) of 45.2 µM. It also gave a GI50 (HOP-92) of 2.65 µM, an LC50 (HOP-92) of over 100 µM and a TGI (HOP-92) of 16.3 µM. The GI50 (A549) was 6.54 µM, the TGI (A549) was 72.5 µM and the CC50 (A549) was over 100 µM. For the same compound, the GI50 (RPMI-8226) was 32.5 µM, the TGI (RPMI-8226) was over 100 µM and the CC50 (RPMI-8226) was over 100 µM. For the same compound, the GI50 (K562) was 6.03 µM, the LC50 (K562) was over 100 µM and the TGI (K562) was over 100 µM. The GI50 (SNB-19) was 7.06 µM, the LC50 (median lethal concentration) (SNB-19) was over 100 µM and the TGI (SNB-19) was 57.1 µM. It also gave a GI50 (U-251) of 3.65 µM, a TGI (U-251) of 12.7 µM and a CC50 (U-251) of 53.9 µM. It also gave a GI50 (OVCAR-4) of 22.5 µM, a TGI (OVCAR-4) of over 100 µM and a CC50 (OVCAR-4) of over 100 µM. The GI50 (IGROV-1) was 16 µM, the LC50 (IGROV-1) was over 100 µM and the TGI (IGROV-1) was over 100 µM. For the same compound, the GI50 (NCI/ADR-RES) was 6.84 µM, the TGI (NCI/ADR-RES) was over 100 µM and the CC50 (NCI/ADR-RES) was over 100 µM. It also gave a GI50 (LOX IMVI) of 5.74 µM, a TGI (LOX IMVI) of over 100 µM and a CC50 (LOX IMVI) of over 100 µM. The GI50 (MDA-MB-435) was 1.95 µM, the LC50 (median lethal concentration) (MDA-MB-435) was 100 µM and the TGI (MDA-MB-435) was 5.39 µM. The GI50 (SK-MEL-5) was 8.78 µM, the LC50 (SK-MEL-5) was over 100 µM and the TGI (SK-MEL-5) was over 100 µM. For the same compound, the GI50 (SK-MEL-28) was 17.2 µM, the LC50 (median lethal concentration) (SK-MEL-28) was over 100 µM and the TGI (SK-MEL-28) was over 100 µM. It also gave a GI50 (A498) of 10.7 µM, a TGI (A498) of 63.6 µM and a CC50 (A498) of over 100 µM. It also gave a GI50 (ACHN) of 3.98 µM, a TGI (ACHN) of over 100 µM and a CC50 (ACHN) of over 100 µM. The GI50 (PC-3) was 8.86 µM, the GI50 (MCF7) was 6.34 µM and the TGI (MCF7) was over 100 µM. For the same compound, the CC50 (MCF7) was over 100 µM, the GI50 (MDA-MB-231) was 8.28 µM and the TGI (MDA-MB-231) was over 100 µM. For the same compound, the CC50 (MDA-MB-231) was over 100 µM, the GI50 (BT-549) was 30.6 µM and the TGI (BT-549) was over 100 µM. For the same compound, the CC50 (BT-549) was over 100 µM, the GI50 (T47D) was 15.4 µM and the TGI (T47D) was over 100 µM. It also gave a CC50 (T47D) of over 100 µM, a GI50 [1] of 9.8 µM and a TGI [1] of 65.7 µM. It also gave a CC50 [1] of over 100 µM, a GI50 (HT-29) of 4.79 µM and a TGI (HT-29) of over 100 µM. For the same compound, the CC50 (HT-29) was over 100 µM.
`Cc1cc2nc(-c3c(N)ncc(C#N)c3-c3ccc(Cl)cc3)[nH]c2cc1C` showed a GI50 (NCI-H322M) of 27.7 µM, a TGI (NCI-H322M) of over 100 µM and a CC50 (NCI-H322M) of over 100 µM. For the same compound, the GI50 (NCI-H23) was 8.1 µM, the LC50 (NCI-H23) was 99.7 µM and the TGI (NCI-H23) was 30.7 µM. It also gave a GI50 (HOP-62) of 6.36 µM, a TGI (HOP-62) of 21.7 µM and a CC50 (HOP-62) of 55.9 µM. It also gave a GI50 (HOP-92) of 0.275 µM, an LC50 (HOP-92) of 44.2 µM and a TGI (HOP-92) of 5.23 µM. It also gave a GI50 (A549) of 4.17 µM, a TGI (A549) of 24.9 µM and a CC50 (A549) of over 100 µM. It also gave a GI50 (RPMI-8226) of 5.55 µM, a TGI (RPMI-8226) of over 100 µM and a CC50 (RPMI-8226) of over 100 µM. It also gave a GI50 (K562) of 31.5 µM, an LC50 (K562) of over 100 µM and a TGI (K562) of over 100 µM. The GI50 (SNB-19) was 19.5 µM, the LC50 (median lethal concentration) (SNB-19) was over 100 µM and the TGI (SNB-19) was 75.6 µM. The GI50 (U-251) was 5.48 µM, the TGI (U-251) was 21.4 µM and the CC50 (U-251) was 66.2 µM. For the same compound, the GI50 (OVCAR-4) was 4.4 µM, the TGI (OVCAR-4) was 25.4 µM and the CC50 (OVCAR-4) was over 100 µM. For the same compound, the GI50 (IGROV-1) was 18.7 µM, the LC50 (IGROV-1) was over 100 µM and the TGI (IGROV-1) was over 100 µM. It also gave a GI50 (NCI/ADR-RES) of 15.7 µM, a TGI (NCI/ADR-RES) of over 100 µM and a CC50 (NCI/ADR-RES) of over 100 µM. The GI50 (LOX IMVI) was 5.83 µM, the TGI (LOX IMVI) was 26 µM and the CC50 (LOX IMVI) was 80.7 µM. The GI50 (MDA-MB-435) was 2.62 µM, the LC50 (median lethal concentration) (MDA-MB-435) was over 100 µM and the TGI (MDA-MB-435) was over 100 µM. For the same compound, the GI50 (SK-MEL-5) was 10 µM, the LC50 (SK-MEL-5) was over 100 µM and the TGI (SK-MEL-5) was 33.4 µM. It also gave a GI50 (SK-MEL-28) of 5.8 µM, an LC50 (median lethal concentration) (SK-MEL-28) of over 100 µM and a TGI (SK-MEL-28) of 40.2 µM. The GI50 (A498) was 11.8 µM, the TGI (A498) was 59.2 µM and the CC50 (A498) was over 100 µM. For the same compound, the GI50 (ACHN) was 11.1 µM, the TGI (ACHN) was over 100 µM and the CC50 (ACHN) was over 100 µM. It also gave a GI50 (MCF7) of 9.34 µM, a TGI (MCF7) of over 100 µM and a CC50 (MCF7) of over 100 µM. For the same compound, the GI50 (MDA-MB-231) was 10.5 µM, the TGI (MDA-MB-231) was 44.2 µM and the CC50 (MDA-MB-231) was over 100 µM. The GI50 (BT-549) was 37.6 µM, the TGI (BT-549) was over 100 µM and the CC50 (BT-549) was over 100 µM. The GI50 (T47D) was 4.63 µM, the TGI (T47D) was over 100 µM and the CC50 (T47D) was over 100 µM. For the same compound, the GI50 [1] was 19.8 µM, the TGI [1] was 84.2 µM and the CC50 [1] was over 100 µM. For the same compound, the GI50 (HT-29) was 6.06 µM, the TGI (HT-29) was over 100 µM and the CC50 (HT-29) was over 100 µM.
